Reference: ChEMBL document CHEMBL1134408, “Antitumor agents. 207. Design, synthesis, and biological testing of 4beta-anilino-2-fluoro-4'-demethylpodophyllotoxin analogues as cytotoxic and antiviral agents” (2001)
pEC50, pIC50: −log10 of the molar value. Converted amounts (≈) assume the structure as drawn.

Assays:
Human betaherpesvirus 5 = test: Inhibitory activity against human cytomegalovirus (HCMV); type: functional; details: for pIC50: read-out: ID50 (the source's name)
In short: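 Confluent HEL fibroblasts infected with Towne strain CMV at 1–2 PFU/cell, with or without a drug dilution series. Antiviral effect read either as extracellular virus yield (day-6 supernatant titred by plaque assay on HEL, counted at 2 weeks) or as viral DNA by 32P-CMV-probe dot hybridization with scintillation counting of dots.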

A549 [1] = test: GI values against A549 cells (lung cancer); type: functional; details: Homo sapiens
CAKI-1 [2] = test: GI values against CAKI-1 cells(renal carcinoma); type: functional; details: Homo sapiens
[3] = GI values against KB cells (nasopharyngeal carcinoma); type: functional; details: Homo sapiens
[4] = Selectivity index (ED50/ID50) value of the compound; type: functional
In short: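 Ratio of ED50 for growing HEL cells (15-day trypan blue count) to ID50 against Towne strain CMV in HEL fibroblasts.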

Homo sapiens = species on record: Homo sapiens; test: Cytotoxicity against HEL cells
CAKI-1 [5] = test: % inhibition against CAKI-1 cells(renal carcinoma) at 4 ug/mL.; type: functional; details: Homo sapiens
CAKI-1 [6] = test: % inhibition against CAKI-1 cells(renal carcinoma) at 0.04 ug/mL.; type: functional; details: Homo sapiens
MCF7 [7] = test: % inhibition against MCF-7 cells (breast cancer) at 0.4 ug/mL; type: functional; details: Homo sapiens
CAKI-1 [8] = test: % inhibition against CAKI-1 cells(renal carcinoma) at 0.4 ug/mL.; type: functional; details: Homo sapiens
A549 [9] = test: % inhibition against A549 cells (lung cancer) at 0.4 ug/mL; type: functional; details: Homo sapiens
A549 [10] = test: % inhibition against A549 cells (lung cancer) at 4 ug/mL; type: functional; details: Homo sapiens
MCF7 [11] = test: % inhibition against MCF-7 cells (breast cancer) at 0.04 ug/mL; type: functional; details: Homo sapiens
HEL = test: Inhibitory activity against HEL cells; type: functional; details: Homo sapiens, read-out: ED50 (the source's name)
In short: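 Human embryonic lung fibroblasts in MEM/10% FBS, 6% CO2, seeded at 50 000 cells/mL with a drug dilution series. Exposure 15 days; viability and cell counts by trypan blue. ED50 (50% growth reduction versus untreated cells) interpolated from dose–response data.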

[12] = % inhibition against KB cells (nasopharyngeal carcinoma) at 4 ug/mL; type: functional; details: Homo sapiens
[13] = % inhibition against KB cells (nasopharyngeal carcinoma) at 0.4 ug/mL; type: functional; details: Homo sapiens
MCF7 [14] = test: % inhibition against MCF-7 cells (breast cancer) at 4 ug/mL; type: functional; details: Homo sapiens
[15] = % inhibition against KB cells (nasopharyngeal carcinoma) at 0.04 ug/mL; type: functional; details: Homo sapiens
A549 [16] = test: % inhibition against A549 cells (lung cancer) at 0.04 ug/mL; type: functional; details: Homo sapiens
Vero [17] = test: Minimum inhibitory concentration for cell growth inhibition (Herpesvirus activity); type: functional; details: Chlorocebus sabaeus
In short: (§1)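 Cells seeded at 50 000 cells/mL with a drug dilution series, exposed 2 days; cell number by sulforhodamine B staining. ED25 interpolated from dose–response as the concentration cutting absorbency by 25%. MIC = lowest dilution giving detectable growth inhibition. Triplicate wells; absorbency within 5%, ED25 within 30% across independent tests.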

Vero [18] = test: Effective dose required to inhibit 25% of cell growth (Herpesvirus activity); type: functional, Chlorocebus sabaeus; in short: as §1
Human alphaherpesvirus 1 [19] = test: Minimum inhibitory concentration against herpesvirus simplex 1; type: functional
In short: (§2)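 Plaque elimination in pre-formed confluent Vero monolayers, HSV-1 strain KOS or HSV-2 strain 186, ~100 PFU inoculum for 30 min. Overlay medium had 0.5% calf serum, 1% carboxymethylcellulose and drug dilutions. Crystal violet fix/stain at 2 days; macroscopic plaques scored. ED100 = dilution fully eliminating plaques without monolayer toxicity. MIC = lowest dilution reducing plaque size/number. Repeated at least twice.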

Human alphaherpesvirus 2 [20] = test: Effective dose required to inhibit 100% against herpesvirus simplex 2; type: functional; in short: as §2
Human alphaherpesvirus 1 [21] = test: Effective dose required to inhibit 100% against herpesvirus simplex 1; type: functional; in short: as §2
Human alphaherpesvirus 2 [22] = test: Minimum inhibitory concentration against herpesvirus simplex 2; type: functional; in short: as §2

`COc1cc([C@@H]2c3cc4c(cc3[C@@H](Nc3ccc(F)cc3)[C@H]3COC(=O)[C@H]23)OCO4)cc(OC)c1O` showed a pIC50 (Human betaherpesvirus 5) of 6.19, a GI50 (A549 [1]) of 251 nM and a GI50 (CAKI-1 [2]) of 316 nM. The GI50 [3] was 251 nM.

In the case of `COc1cc([C@@H]2c3cc4c(cc3[C@@H](Nc3ccc(N)cc3)[C@H]3COC(=O)[C@H]23)OCO4)cc(OC)c1O`, the pIC50 (Human betaherpesvirus 5) was 5.90, the GI50 (A549 [1]) was 316 nM and the GI50 (CAKI-1 [2]) was 316 nM. The GI50 [3] was 794 nM.

With `COc1cc([C@@H]2c3cc4c(cc3[C@@H](O[C@@H]3O[C@@H]5CO[C@@H](C)O[C@H]5[C@H](O)[C@H]3O)[C@H]3COC(=O)[C@H]23)OCO4)cc(OC)c1O` [ETOPOSIDE] the pIC50 (Human betaherpesvirus 5) was 5.99, the SI [4] was 8.4 and the GI50 (A549 [1]) was 6310 nM. It also gave a GI50 (CAKI-1 [2]) of 6310 nM, an ED50 (Homo sapiens) of 8640 nM and a GI50 [3] of 200 nM.

Work on `COc1cc([C@@H]2c3cc4c(cc3[C@@H](Nc3ccc(F)cc3)[C@H]3COC(=O)[C@]23F)OCO4)cc(OC)c1O` yielded an ID90 (Human betaherpesvirus 5) of 4470 nM, a pIC50 (Human betaherpesvirus 5) of 6.01 and an SI [4] of 6.2. It also gave an inhibition at 4 µg/mL (CAKI-1 [5]) of 44.3%, an inhibition at 0.04 µg/mL (CAKI-1 [6]) of 10.3% and a GI50 (A549 [1]) of 2000 nM. For the same molecule, the inhibition at 0.4 µg/mL (MCF7 [7]) was 20%, the inhibition at 0.4 µg/mL (CAKI-1 [8]) was 15.3% and the GI50 (CAKI-1 [2]) was greater than 10000 nM. It also gave an inhibition at 0.4 µg/mL (A549 [9]) of 26.2%, an inhibition at 4 µg/mL (A549 [10]) of 61.4% and an inhibition at 0.04 µg/mL (MCF7 [11]) of 13.2%. It also gave a GI50 [3] of 2000 nM, a pEC50 (HEL) of 5.21 and an inhibition at 4 µg/mL [12] of 70.9%. The inhibition at 0.4 µg/mL [13] was 10.1%, the inhibition at 4 µg/mL (MCF7 [14]) was 61.2% and the inhibition at 0.04 µg/mL [15] was 7.5%. It also gave an inhibition at 0.04 µg/mL (A549 [16]) of 16.1%.

Work on `COc1cc([C@@H]2c3cc4c(cc3[C@H](O)[C@H]3COC(=O)[C@H]23)OCO4)cc(OC)c1OC` [PODOFILOX] yielded a pIC50 (Human betaherpesvirus 5) greater than 7.00, an MIC (Vero [17]) of 0.008 µM (≈ 3.32 ng/mL) and a GI50 (A549 [1]) of 7.94 nM. The ED25 (Vero [18]) was 20 nM, the MIC (Human alphaherpesvirus 1 [19]) was 0.01 µM (≈ 4.14 ng/mL) and the GI50 (CAKI-1 [2]) was 100 nM. For the same molecule, the ED100 (Human alphaherpesvirus 2 [20]) was 100 nM, the ED100 (Human alphaherpesvirus 1 [21]) was 50 nM and the MIC (Human alphaherpesvirus 2 [22]) was 0.01 µM (≈ 4.14 ng/mL).

With `COc1cc([C@@H]2c3cc4c(cc3[C@@H](Nc3ccc(C#N)cc3)[C@H]3COC(=O)[C@]23F)OCO4)cc(OC)c1O` the ID90 (Human betaherpesvirus 5) was 4290 nM, the pIC50 (Human betaherpesvirus 5) was 6.12 and the SI [4] was 11.1. For the same molecule, the inhibition at 4 µg/mL (CAKI-1 [5]) was 28.4%, the inhibition at 0.04 µg/mL (CAKI-1 [6]) was 7.9% and the inhibition at 0.4 µg/mL (MCF7 [7]) was 8.2%. The inhibition at 0.4 µg/mL (CAKI-1 [8]) was 9.5%, the inhibition at 0.4 µg/mL (A549 [9]) was 11.9% and the inhibition at 4 µg/mL (A549 [10]) was 52.5%. For the same molecule, the inhibition at 0.04 µg/mL (MCF7 [11]) was 7.7%, the pEC50 (HEL) was 5.07 and the inhibition at 4 µg/mL [12] was 30.5%. The inhibition at 0.4 µg/mL [13] was 4.2%, the inhibition at 4 µg/mL (MCF7 [14]) was 45.8% and the inhibition at 0.04 µg/mL [15] was 5%. For the same molecule, the inhibition at 0.04 µg/mL (A549 [16]) was 11.1%.

`COc1cc([C@@H]2c3cc4c(cc3[C@H](O[Si](C)(C)C(C)(C)C)[C@H]3COC(=O)[C@]23F)OCO4)cc(OC)c1OC` showed an MIC (Vero [17]) of 6 µM (≈ 3280 ng/mL) and an ED25 (Vero [18]) of 25000 nM.
